Screening data: PubChem BioAssay, several laboratories
MrgX1 agonist: human MrgX1 receptor agonism, primary screen; AID 588627; B-score at 10 µM; Q96LB2; MrgX1-HEK293 cells, Fluo-4 calcium fluorescence, agonist mode; hits give high values; 310,000 tested, 0.44% active;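 active means calcium response B-score plate-corrected fluorescence ratio at least 3 library SD, with starting fluorescence B-score inside 5 SD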
Target sequence (Q96LB2 whole entry, looked up): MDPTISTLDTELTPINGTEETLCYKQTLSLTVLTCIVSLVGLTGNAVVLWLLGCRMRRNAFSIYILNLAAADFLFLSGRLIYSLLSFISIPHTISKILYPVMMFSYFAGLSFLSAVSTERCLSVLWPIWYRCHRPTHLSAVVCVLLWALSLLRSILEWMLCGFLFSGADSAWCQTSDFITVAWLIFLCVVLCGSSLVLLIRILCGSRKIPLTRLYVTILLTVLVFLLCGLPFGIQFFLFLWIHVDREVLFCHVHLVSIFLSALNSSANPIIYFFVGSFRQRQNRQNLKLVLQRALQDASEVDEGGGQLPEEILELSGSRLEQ
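Material – MrgX1-expressing HEK293 cells · Input – 15,000 cells seeded per well · Dosing – compound as first of three additions · Times – overnight seeding, then 1 h dark dye loading · Measured by – kinetic Fluo-4 NW fluorescence of intracellular calcium · Read-out – B-scored fluorescence response ratio · Benchmarks – positive and negative control wells on each plate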
RGS4 pot: RGS4 potentiation or activation; 310,000 tested, 0.92% active; HEK293 M3R/inducible RGS4, carbachol calcium flux Fluo4; hits give low values; AID 463111; B-score at 10 µM;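 active means B-score of the integrated calcium signal more than 4 SD below the library mean, with starting fluorescence not abnormally high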;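 further: negative B-score means reduced calcium response which marks RGS4 activation or potentiation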
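System – HEK293 FlpIn-TREx cells, stable M3R, doxycycline-inducible RGS4 · Reagent – ECmax carbachol challenge · Times – compound preincubation 20 min at room temperature before agonist · Technique – Fluo4 fluorescence kinetic imaging of calcium · Measure – B score of integrated Fluo4 ratio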
PHOSPHO1 inh: blocks human PHOSPHO1 phosphatase activity. Q8TCT1. recombinant PHOSPHO1, absorbance phosphatase assay. inhibition, % at 13.3 µM. 290,000 tested, 1.1% active; in the data active means inhibition above about 60%
Target sequence (Q8TCT1 whole entry, looked up): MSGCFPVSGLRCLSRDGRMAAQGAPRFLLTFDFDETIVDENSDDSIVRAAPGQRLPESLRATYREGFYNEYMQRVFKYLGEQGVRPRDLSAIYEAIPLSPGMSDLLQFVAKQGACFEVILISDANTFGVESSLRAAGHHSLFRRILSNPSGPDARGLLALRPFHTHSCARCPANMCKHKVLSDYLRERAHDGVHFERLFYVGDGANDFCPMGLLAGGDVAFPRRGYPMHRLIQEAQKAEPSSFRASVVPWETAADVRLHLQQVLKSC
MrgX1 antag: blocks BAM8-22 activation of human MrgX1 receptor. 310,000 tested, 1.3% active. MRGX1-HEK293 calcium flux, Fluo-4, BAM8-22 antagonism; hits give low values. Q96LB2. B-score at 10 µM;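 active means calcium-response B-score plate-corrected more than 3 library SD below zero, starting fluorescence within 5 deviations, no agonist response on first addition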;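 further: peak minus trough fluorescence over baseline after final BAM8-22 challenge near maximal dose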
RGS4 inh: inhibitors of human RGS4 | P49798 | HEK293 M3R/RGS4 inducible, Fluo-4 calcium flux; hits give high values; triggered by carbachol at its EC20 | B-score at 10 µM | 310,000 tested, 0.45% active | AID 463165;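 active means B-score, a plate-corrected calcium signal, over three deviations above library mean, with baseline fluorescence within five deviations of library mean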;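 further: RGS4 expression induced by doxycycline in cells with stable M3 receptor; B-score is computed from the integrated fluorescence ratio over baseline after carbachol; higher B-score means a larger calcium signal and so more RGS4 inhibition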
Target sequence (P49798 whole entry, looked up): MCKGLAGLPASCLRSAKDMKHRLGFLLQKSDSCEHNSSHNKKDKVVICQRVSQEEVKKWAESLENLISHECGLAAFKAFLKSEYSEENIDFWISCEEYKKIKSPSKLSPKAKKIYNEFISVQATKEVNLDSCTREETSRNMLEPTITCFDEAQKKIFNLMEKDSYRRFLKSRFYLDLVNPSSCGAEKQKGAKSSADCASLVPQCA
MrgX1 allo act: human MrgX1 positive allosteric modulation, primary screen. MrgX1-HEK293, Fluo-4 calcium flux, FDSS; hits give high values. 310,000 tested, 0.63% active. Q96LB2. B-score at 10 µM;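 active means plate-corrected calcium response at least 3 library SD above typical, normal starting fluorescence, not activating the receptor alone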;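 further: compound read alongside a low EC10 to EC30 dose of BAM8-22 agonist; peak minus trough fluorescence over baseline measured at the second addition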
MrgX1 antag conf: human MrgX1 receptor antagonism, re-confirmation screen; remaining BAM8-22 calcium response % of control (hits give low values), % at 10 µM; shares compounds with MrgX1 antag; MrgX1-HEK293, BAM8-22 calcium flux, Fluo-4; hits give low values; AID 602420; 2,300 tested, 19% active;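 active means remaining agonist calcium response no higher than 100% minus 3 SD of agonist-only control wells, with starting fluorescence near control levels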;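 further: agonist BAM8-22 given at a near maximal EC90 to ECmax level; peak minus minimum fluorescence divided by baseline after agonist addition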
HEK293 Ca flux: MrgX1 antagonist counter-screen hit in parental HEK293 cells; 4,000 tested, 2% active; shares compounds with MrgX1 antag; fluorescence ratio F(max-min)/F0 at 10 µM; Fluo-4 calcium fluorescence, FDSS;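 active means duplicate-averaged calcium fluorescence ratio at least three times the standard deviation of buffer wells, a nonspecific response in parental cells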
HEK293 Ca counter: MrgX1 allosteric activator counter-screen hit in parental HEK293 cells; shares compounds with MrgX1 antag; fluorescence ratio F(max-min)/F0 at 10 µM; 4,000 tested, 0.4% active; parental HEK293 calcium flux, Fluo-4 fluorescence ratio; hits give high values;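 active means calcium fluorescence ratio, averaged over duplicates, at least 3 SD of the buffer-well ratio, meaning a nonspecific response in receptor-free cells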;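 further: untransfected parental HEK293 lacking MrgX1 used as counterscreen for MrgX1 allosteric activators; fluorescence change taken during the second addition on a kinetic imager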
HEK293 Ca cntr2: activity in parental HEK293 cells lacking MrgX1 receptor. shares compounds with MrgX1 antag. Fluo-4 calcium fluorescence (FDSS); hits give high values. 4,000 tested, 8.7% active. fluorescence ratio F(max-min)/F0 at 10 µM;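 active means calcium fluorescence ratio at least three times the spread of buffer wells, meaning a non-specific response in parental cells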
Of the large screens only hits and unclear results are named; the others gave an inactive call (follow-up assays come after a bar, where shown). Rows were chosen to be rich in hits. Some 4.5% of all compounds tested hit in one or more screens of this group.

C=CCn1c(N2CCCC2)nc2c1c(=O)[nH]c(=O)n2C	MrgX1 antag -8.7 | MrgX1 antag conf inactive | HEK293 Ca flux inactive | HEK293 Ca counter inactive | HEK293 Ca cntr2 inactive
Cc1c(C(=O)N(C)C(C)c2ccccn2)oc2c(F)cccc12 (stereo not drawn)	none
CC(=O)Nc1ccc(S(=O)(=O)NCC2CCC(C(=O)NC(C)c3ccccc3)CC2)cc1 (stereo not drawn)	MrgX1 antag -6 | MrgX1 antag conf inactive | HEK293 Ca flux inactive | HEK293 Ca counter inactive | HEK293 Ca cntr2 inactive
COC(=O)c1ccc(Oc2ccc(S(=O)(=O)N3CCCCC3)cc2N)cc1	MrgX1 antag -4.9 | MrgX1 antag conf inactive | HEK293 Ca flux inactive | HEK293 Ca counter inactive | HEK293 Ca cntr2 inactive
NC(=O)c1c(NC(=O)c2ccc(S(=O)(=O)N3CCOCC3)cc2)sc2c1CCCCC2	none
COc1ccc(/C(C)=N/Nc2ccc(C(=O)O)cc2)c(OC)c1	none
Cc1n[nH]c(C)c1CCc1nc2c3ccccc3nc(SCC(=O)Nc3ccccc3F)n2n1	MrgX1 antag -6.98 | MrgX1 antag conf inactive | HEK293 Ca flux inactive | HEK293 Ca counter inactive | HEK293 Ca cntr2 inactive
CCC1=[N+](CC(=O)c2ccc(C)cc2)CCn2c(C)ccc21	none
CC12CCCC[C@@H]1CCC1C2CCC2(C)C1CC[C@@]2(O)CNCCO (stereo partly drawn)	MrgX1 antag -7.77 | MrgX1 antag conf inactive | HEK293 Ca flux inactive | HEK293 Ca counter inactive | HEK293 Ca cntr2 inactive
CCn1c(SCC(=O)Nc2cc(C)on2)nc2c1c(=O)n(C)c(=O)n2C	MrgX1 antag -7 | MrgX1 antag conf inactive | HEK293 Ca flux inactive | HEK293 Ca counter inactive | HEK293 Ca cntr2 inactive
CCN(CC)c1ccc(C=NCCc2ccc(S(N)(=O)=O)cc2)cc1	none
COc1ccccc1CNC(=O)COc1cc2c(c3oc(=O)cc(C)c13)CCC(C)(C)O2	MrgX1 antag -7.58 | MrgX1 antag conf 62.3% | HEK293 Ca flux inactive | HEK293 Ca counter inactive | HEK293 Ca cntr2 inactive
COc1ccc(-c2nc3ccccc3c(=O)n2CCOc2ccccc2C)cc1	MrgX1 antag -7 | MrgX1 antag conf inactive | HEK293 Ca flux inactive | HEK293 Ca counter inactive | HEK293 Ca cntr2 inactive
S=C(Nc1ccc2nc(-c3ccccn3)c(-c3ccccn3)nc2c1)N1CCCCCC1	none
CCOc1ccc(S(=O)(=O)Nc2cc(Cl)ccc2O)cc1	MrgX1 antag -4.6 | MrgX1 antag conf 85% | HEK293 Ca flux inactive | HEK293 Ca counter inactive | HEK293 Ca cntr2 inactive
Cc1c(C)c2c(OCC(=O)O)cc3c(c2oc1=O)CCC(C)(C)O3	none
O=C(NCc1ccccc1Cl)c1cc(C(=O)C2CC2)c[nH]1	none
CSCCCNC(=S)Nc1cccc(S(=O)(=O)NC2=NCCC2)c1	none
CN=Cc1cc(-c2ccccc2)sc1O	MrgX1 antag -6.2 | MrgX1 antag conf inactive | HEK293 Ca flux inactive | HEK293 Ca counter inactive | HEK293 Ca cntr2 inactive
CCc1cc(=O)oc2cc(OC(C)=O)cc(OC(C)=O)c12	MrgX1 antag -8.3 | MrgX1 antag conf inactive | HEK293 Ca flux inactive | HEK293 Ca counter inactive | HEK293 Ca cntr2 inactive
Cc1cccc(N(CC(=O)NC2CCCCC2)C(=O)c2c(C)noc2C)c1	MrgX1 antag -6.5 | MrgX1 antag conf inactive | HEK293 Ca flux inactive | HEK293 Ca counter inactive | HEK293 Ca cntr2 inactive
Cc1nn(Cc2ccc(F)cc2)c2sc(C(=O)Nc3nccs3)cc12	MrgX1 antag -4.7 | MrgX1 antag conf inactive | HEK293 Ca flux inactive | HEK293 Ca counter inactive | HEK293 Ca cntr2 inactive
COc1cc(OC)cc(C(=O)NC(=S)Nc2ccc(NC(=O)c3ccco3)cc2)c1	MrgX1 antag -5.1 | MrgX1 antag conf inactive | HEK293 Ca flux inactive | HEK293 Ca counter inactive | HEK293 Ca cntr2 inactive
CSc1cccc(-c2nnc(NC(=O)c3cccc(N4C(=O)CCC4=O)c3)o2)c1	MrgX1 antag -4.5 (no result: PHOSPHO1 inh) | MrgX1 antag conf inactive | HEK293 Ca flux inactive | HEK293 Ca counter inactive | HEK293 Ca cntr2 inactive
O=c1ccc2cc3c(-c4ccccc4)coc3cc2o1	none
Cc1cc(C(=O)CSc2nnc(-c3ccccc3)o2)c(C)n1CC1COc2ccccc2O1 (stereo not drawn)	none
O=S(=O)(c1ccccc1)N1CCN(Cc2cccc(Cl)c2)CC1	MrgX1 antag -6.89 (no result: RGS4 pot, RGS4 inh) | MrgX1 antag conf inactive | HEK293 Ca flux inactive | HEK293 Ca counter inactive | HEK293 Ca cntr2 inactive
COC(=O)c1sc(-c2ccc(C(C)(C)C)cc2)cc1NC(=O)c1ccccc1C(=O)O	MrgX1 antag -7.1 | MrgX1 antag conf 70% | HEK293 Ca flux inactive | HEK293 Ca counter inactive | HEK293 Ca cntr2 100
Brc1ccc(-c2nc3ncccn3c2NC2CCCCC2)o1	MrgX1 antag -5.35 | MrgX1 antag conf inactive | HEK293 Ca flux inactive | HEK293 Ca counter inactive | HEK293 Ca cntr2 inactive
CS(=O)(=O)N(CC(=O)Nc1ccccc1C(=O)N1CCCC1)c1ccccc1Br	none
N#CC1(C#N)CC(C=O)=C(N)C1(C#N)CC(=O)C12CC3CC(CC(C3)C1)C2 (stereo not drawn)	none
COCc1ccc(CN2CCCC(C(=O)Nc3ccc(-c4cscn4)cc3)C2)o1 (stereo not drawn)	none
COc1ccc2c(c1)CCCN2C(N)=O	MrgX1 antag -4.93 | MrgX1 antag conf inactive | HEK293 Ca flux inactive | HEK293 Ca counter inactive | HEK293 Ca cntr2 inactive
CCC(C)CCCCNC1=NCCS1 (stereo not drawn)	none
COc1ccccc1/C=C/c1onc(C)c1S(=O)(=O)N1CCC(C(=O)NC(C)C)CC1	MrgX1 antag -5.5 | MrgX1 antag conf inactive | HEK293 Ca flux inactive | HEK293 Ca counter inactive | HEK293 Ca cntr2 inactive
O=C(c1ccc(F)cc1)N1CCCC(c2nc(-c3ccncc3)no2)C1 (stereo not drawn)	none (no result: RGS4 pot, PHOSPHO1 inh, RGS4 inh)
Cc1ccc(C(=O)NCCNC(=O)c2ccccn2)cc1	none
Cc1ccc2c(CC(=O)Nc3cccc(S(=O)(=O)N4CCOCC4)c3)coc2c1	none
O=C(COc1ccc(CO)cc1Cl)Nc1ccc(F)cc1	MrgX1 antag -6.57 | MrgX1 antag conf 85.5% | HEK293 Ca flux inactive | HEK293 Ca counter inactive | HEK293 Ca cntr2 inactive
COC(=O)CSc1ccc2nnc(-c3ccc(OC)c(OC)c3)n2n1	none
COCCn1c(=S)[nH]c2cc(OC)c(OC)cc2c1=O	MrgX1 antag -9.1 | MrgX1 antag conf inactive | HEK293 Ca flux inactive | HEK293 Ca counter inactive | HEK293 Ca cntr2 inactive
O=C(CN1C(=O)C(=O)c2ccccc21)c1ccccc1	none
Cc1csc(C(C)N(C)C(=O)c2ccc(OC3CCN(Cc4ccccn4)CC3)cc2)n1 (stereo not drawn)	none
